Measured values: paper PMC7528620 (Clinical cancer research : an official journal of the …, 2019)

Experiments:
[1] = Plasma pharmacokinetics, study INCB 57643-101; type: in vivo, human; details: for half-life: human, plasma
Method in brief: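 Plasma PK used noncompartmental analysis in patients given ≥1 dose with ≥1 PK sample, dosed orally at 8, 12 or 16 mg QD continuously. Steady-state oral clearance (CLss/F) and terminal half-life are reported as mean with SD.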

[2] = Effect of a high-fat meal on PK of INCB057643; type: in vivo, human
Method in brief: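 Steady-state plasma PK was compared within 12 patients, each dosed orally once daily in the fasted state and with a high-fat meal. Parameters (Tmax, Cmax, AUCtau) came from noncompartmental analysis. The fed/fasted ratio of geometric means is reported with its 90% CI.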

[3] = tested on: patients with advanced malignancies; assay: Safety and tolerability, phase 1/2 study INCB 57643-101; type: in vivo; details: for TRAEs (any): all treatment groups; for TRAE thrombocytopenia: incl. platelet counts decreased
advanced malignancies = assay: Objective response assessment, study INCB 57643-101; type: in vivo, human; details: for reduction in spleen size by manual palpation: one MF patient
Method in brief: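 Open-label phase 1/2 study in adults (≥18 y) with relapsed/refractory advanced malignancies. Oral dosing was 8–16 mg QD, continuous, as monotherapy (escalation; expansion at 12 mg QD) or from 8 mg QD combined with standard-of-care agents, in 21- or 28-day cycles. Response was assessed with malignancy-specific criteria in patients with ≥1 dose, measurable/evaluable baseline disease and ≥1 post-baseline assessment.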

[4] = tested on: coagulation factor VII (Factor VII); assay: Olink multiplex proximity extension assay of patient plasma; type: in vivo, human; details: cycle 1 day 8
Method in brief: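 Plasma from 80 patients dosed orally at 8, 12 or 16 mg QD was collected at baseline (cycle 1 day 1) and on treatment (cycle 1 day 8, cycle 2 day 1, cycle 4 day 1). About 1,012 proteins were profiled by multiplex proximity extension assay. Factor VII is expressed as fold-change versus baseline.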

[5] = Part 2 TGA, 12 mg QD, 86 patients
[6] = Part 3, 8 mg QD in combination with SOC agents, 13 patients

With `CN1C(=O)C(C)(C)Oc2c(-c3cn(C)c(=O)c4[nH]ccc34)cc(S(C)(=O)=O)cc21` [INCB057643] the half-life ([1]; oral) was roughly 10 h, the half-life ([1]; po) was 11.1 h and the “oral clearance CLss/F, mean [SD]” value ([1]; overall, oral dosing, patients) was 11.1 [4.97] L/h. The “fed vs. fasted geometric mean ratio of Cmax” value ([2]; 90% CI 0.78–1.01) was 0.89, the “fed vs. fasted geometric mean ratio of AUCtau” value ([2]; 90% CI 0.99–1.29) was 1.13 and the “increase of geometric mean AUCtau by high-fat meal” value ([2]; fed vs fasted) was 13%. For the same compound, the “lowering of geometric mean Cmax by high-fat meal” value ([2]; fed vs fasted) was 11%, the “patients requiring dose interruptions and/or reductions due to AEs” value ([3]; 16 mg QD cohort, cycles 1 and 2) was 50% and the “patients with ≥1 any grade TRAE” value ([3]; 134 enrolled patients) was 86%. For the same compound, the “tolerability of the 16 mg QD dose” value ([3]; Part 1 TGA) was “not tolerated”, the DLTs ([3]; Part 1 TGA, grade 3 increased INR, 16 mg QD cohort of 8 patients) was 1 DLT and the “TRAEs leading to dose interruptions” value ([3]; Part 2 TGA, 12 mg QD) was 35%. For the same compound, the “TRAEs leading to dose reductions” value ([3]; Part 2 TGA, 12 mg QD) was 11%, the “patients with a grade 3/4 TRAE” value [3, 5] was 36% and the “patients with a serious TRAE” value [3, 5] was 13%. The “patients with a grade 3/4 TRAE” value ([3]; Part 2 TGB, 12 mg QD, 5 patients) was 40%, the “patients requiring dose interruption” value ([3]; Part 2 TGB, 12 mg QD, febrile neutropenia and thrombocytopenia) was 20% and the “TRAEs leading to dose interruptions” value [3, 6] was 6 patients. For the same compound, the “TRAEs leading to dose reductions” value [3, 6] was 4 patients, the “incidence of TRAE anemia” value ([3]; any grade) was 14% and the “incidence of TRAE decreased appetite” value ([3]; any grade) was 22%. The “incidence of TRAE diarrhea” value ([3]; any grade) was 16%, the “incidence of TRAE dysgeusia” value ([3]; any grade) was 16% and the “incidence of TRAE fatigue” value ([3]; any grade) was 30%. The “incidence of TRAE hyperglycemia” value ([3]; any grade) was 13%, the “incidence of TRAE nausea” value ([3]; any grade) was 30% and the “incidence of TRAE thrombocytopenia” value ([3]; any grade) was 32%. The “incidence of TRAE vomiting” value ([3]; any grade) was 16%, the “patients with treatment-related INR increased events” value ([3]; any grade) was “Seven” and the “TRAEs (any)” value ([3]; any grade, n = 134) was 115 (86) n (%). The TRAE anemia ([3]; any grade, n = 134) was 19 (14) n (%), the TRAE decreased appetite ([3]; any grade, n = 134) was 30 (22) n (%) and the TRAE diarrhea ([3]; any grade, n = 134) was 21 (16) n (%). For the same compound, the TRAE dysgeusia ([3]; any grade, n = 134) was 22 (16) n (%), the TRAE fatigue ([3]; any grade, n = 134) was 40 (30) n (%) and the TRAE hyperglycemia ([3]; any grade, n = 134) was 18 (13) n (%). For the same compound, the TRAE nausea ([3]; any grade, n = 134) was 40 (30) n (%), the TRAE vomiting ([3]; any grade, n = 134) was 21 (16) n (%) and the TRAE thrombocytopenia ([3]; any grade, n = 134) was 43 (32) n (%). The “MTD per protocol definition” value ([3]; at 16 mg QD) was “not reached”, the “incidence of TRAE INR increased” value ([3]; grade ≥3) was 2% and the “incidence of TRAE anemia” value ([3]; grade ≥3) was 10%. The “incidence of TRAE dehydration” value ([3]; grade ≥3) was 2%, the “incidence of TRAE diarrhea” value ([3]; grade ≥3) was 2% and the “incidence of TRAE hyperglycemia” value ([3]; grade ≥3) was 3%. For the same compound, the “incidence of TRAE hyponatremia” value ([3]; grade ≥3) was 2%, the “incidence of TRAE nausea” value ([3]; grade ≥3) was 2% and the “incidence of TRAE syncope” value ([3]; grade ≥3) was 2%. The “incidence of TRAE vomiting” value ([3]; grade ≥3) was 2%, the “TRAEs (any)” value ([3]; grade ≥3, n = 134) was 48 (36) n (%) and the TRAE anemia ([3]; grade ≥3, n = 134) was 14 (10) n (%). The TRAE decreased appetite ([3]; grade ≥3, n = 134) was 0 (0) n (%), the TRAE diarrhea ([3]; grade ≥3, n = 134) was 2 (2) n (%) and the TRAE dysgeusia ([3]; grade ≥3, n = 134) was 0 (0) n (%). For the same compound, the TRAE fatigue ([3]; grade ≥3, n = 134) was 1 (1) n (%), the TRAE hyperglycemia ([3]; grade ≥3, n = 134) was 4 (3) n (%) and the TRAE nausea ([3]; grade ≥3, n = 134) was 2 (2) n (%). For the same compound, the TRAE vomiting ([3]; grade ≥3, n = 134) was 2 (2) n (%), the TRAE thrombocytopenia ([3]; grade ≥3, n = 134) was 24 (18) n (%) and the “deaths deemed related to treatment” value ([3]; human, in vivo) was 2 deaths. The “deaths during the study” value ([3]; human, in vivo) was 17 deaths, the “discontinuation, primary reason adverse event” value ([3]; n = 134) was 20 (15) n (%) and the “discontinuation, primary reason death” value ([3]; n = 134) was 9 (7) n (%). The “patients requiring dose reductions” value ([3]; overall) was 11%, the “patients who discontinued treatment due to TRAEs” value ([3]; overall) was 11% and the “patients with objective responses” value (advanced malignancies; 134 patients) was 6 patients. For the same compound, the “patients who maintained SD for ≥6 months” value (advanced malignancies; all with solid tumors) was 6 patients, the “duration of complete response” value (advanced malignancies; follicular lymphoma patient, 8 mg QD, ongoing at data cutoff) was greater than 2 years and the “patients with SD as best response” value (advanced malignancies; in vivo) was “Twenty-seven”. The “patients with progressive disease as best response” value (advanced malignancies; in vivo) was “Forty-one”, the “discontinuation, primary reason disease progression” value (advanced malignancies; n = 134) was 76 (57) n (%) and the “reduction in spleen size by manual palpation” value (advanced malignancies; 8 mg QD + ruxolitinib) was 77%. For the same compound, the “reduction in spleen size by manual palpation” value (advanced malignancies; 12 mg QD monotherapy) was 92.5%, the “Factor VII mean [SEM] fold decrease vs. baseline” value ([4]; 8 mg) was −0.32 [0.10] and the “Factor VII mean [SEM] fold decrease vs. baseline” value ([4]; 12 mg) was −0.53 [0.14]. For the same compound, the “Factor VII mean [SEM] fold decrease vs. baseline” value ([4]; 16 mg) was −0.53 [0.33].
